Test results published in ChEMBL document CHEMBL1142148, “Antibiotic susceptibility profile of bifidobacteria as affected by oxgall, acid, and hydrogen peroxide stress” (2007).
Converted amounts (≈) assume the structure as drawn.

How the values were obtained:
Bifidobacterium breve [1] = assay: Antimicrobial activity against 60 min 1 M HCl-stressed Bifidobacterium breve ATCC 15700 after 18 hrs; format: functional
Outline: (§1)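 Mid-log MRS culture pelleted and resuspended in MRS broth brought to pH 2.0 with 1 M HCl, held anaerobically at 37°C for 60 min, then subcultured in MRS (pH 6.5) for 24 h anaerobically before MIC testing by broth microdilution (as for unstressed cells). Table footnote gives 18 h anaerobic regrowth after the stress. MIC is the median of four repetitions.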

[2] = Antimicrobial activity against Bifidobacterium infantis ATCC 15697; format: functional, Bifidobacterium longum subsp. infantis; settings: Bifidobacterium longum
Outline: (§2)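 Broth microdilution in MRS plus 0.05% L-cysteine-HCl. Mid-log culture adjusted to OD650 0.1, giving about 2.5 × 10^4 to 5.0 × 10^4 CFU/well, then added to twofold serial dilutions of agent. Plates incubated anaerobically at 37°C for 18 h and read at OD650. MIC is the lowest concentration matching the uninoculated blank OD, taken as the median of four repeats.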

Bifidobacterium animalis [3] = assay: Antimicrobial activity against 90 mins oxgall-stressed Bifidobacterium animalis ATCC 27536 after 18 hrs; format: functional
Outline: (§3)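 Cells pelleted from mid-log MRS culture and resuspended in MRS (initial pH 6.5) with 0.3% (wt/vol) oxgall for 90 min anaerobically at 37°C. They were then regrown in MRS pH 6.5 for 24 h (footnote: 18 h) anaerobically and tested for MIC by the same broth microdilution assay. Median of four repetitions.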

Bifidobacterium breve [4] = assay: Antimicrobial activity against 90 mins oxgall-stressed Bifidobacterium breve ATCC 15700 after 18 hrs; format: functional; outline: as §3
[5] = Antimicrobial activity against 60 min 1 M HCl-stressed Bifidobacterium infantis ATCC 15697 after 18 hrs; format: functional, Bifidobacterium longum subsp. infantis; settings: Bifidobacterium longum; outline: as §1
Bifidobacterium bifidum [6] = assay: Antimicrobial activity against Bifidobacterium bifidum BB12; format: functional; outline: as §2
Bifidobacterium longum [7] = assay: Antimicrobial activity against 90 mins oxgall-stressed Bifidobacterium longum ATCC 15708 after 18 hrs; format: functional; outline: as §3
Bifidobacterium animalis [8] = assay: Antimicrobial activity against 90 mins hydrogen peroxide-stressed Bifidobacterium animalis ATCC 27536 after 18 hrs; format: functional
Outline: (§4)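 Stress applied for 90 min at 37°C under anaerobic conditions, using MRS (initial pH 6.5) containing H2O2 at each strain's own inhibitory concentration. The H2O2 level was set beforehand by microplate tolerance testing. Challenged cells were regrown in MRS for 24 h (footnote: 18 h) before MIC testing by broth microdilution. Median of four repetitions.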

Bifidobacterium bifidum [9] = assay: Antimicrobial activity against 90 mins hydrogen peroxide-stressed Bifidobacterium bifidum R0071 after 18 hrs; format: functional; outline: as §4
[10] = tested on: Bifidobacterium pseudolongum; assay: Antimicrobial activity against 90 mins oxgall-stressed Bifidobacterium pseudolongum ATCC 25562 after 18 hrs; format: functional; outline: as §3
Bifidobacterium longum [11] = assay: Antimicrobial activity against 90 mins oxgall-stressed Bifidobacterium longum P/N 601377 after 18 hrs; format: functional; outline: as §3
Bifidobacterium longum [12] = assay: Antimicrobial activity against 60 min 1 M HCl-stressed Bifidobacterium longum R0175 after 18 hrs; format: functional; outline: as §1
Bifidobacterium breve [13] = assay: Antimicrobial activity against 60 min 1 M HCl-stressed Bifidobacterium breve R0070 after 18 hrs; format: functional; outline: as §1
Bifidobacterium bifidum [14] = assay: Antimicrobial activity against Bifidobacterium bifidum R0071; format: functional; outline: as §2
Bifidobacterium longum [15] = assay: Antimicrobial activity against Bifidobacterium longum ATCC 15708; format: functional; outline: as §2
Bifidobacterium longum [16] = assay: Antimicrobial activity against 60 min 1 M HCl-stressed Bifidobacterium longum P/N 601377 after 18 hrs; format: functional; outline: as §1
Bifidobacterium animalis [17] = assay: Antimicrobial activity against 60 min 1 M HCl-stressed Bifidobacterium animalis ATCC 27536 after 18 hrs; format: functional; outline: as §1
[18] = tested on: Bifidobacterium thermophilum; assay: Antimicrobial activity against 90 mins hydrogen peroxide-stressed Bifidobacterium thermophilum ATCC 25866 after 18 hrs; format: functional; outline: as §4
[19] = tested on: Bifidobacterium thermophilum; assay: Antimicrobial activity against Bifidobacterium thermophilum ATCC 25866; format: functional; outline: as §2
Bifidobacterium longum [20] = assay: Antimicrobial activity against 90 mins hydrogen peroxide-stressed Bifidobacterium longum R0175 after 18 hrs; format: functional; outline: as §4
Bifidobacterium bifidum [21] = assay: Antimicrobial activity against 90 mins hydrogen peroxide-stressed Bifidobacterium bifidum BB12 after 18 hrs; format: functional; outline: as §4
Bifidobacterium bifidum [22] = assay: Antimicrobial activity against 60 min 1 M HCl-stressed Bifidobacterium bifidum BB12 after 18 hrs; format: functional; outline: as §1
Bifidobacterium longum [23] = assay: Antimicrobial activity against Bifidobacterium longum R0175; format: functional; outline: as §2
Bifidobacterium breve [24] = assay: Antimicrobial activity against 90 mins hydrogen peroxide-stressed Bifidobacterium breve R0070 after 18 hrs; format: functional; outline: as §4
[25] = tested on: Bifidobacterium pseudolongum; assay: Antimicrobial activity against Bifidobacterium pseudolongum ATCC 25562; format: functional; outline: as §2
[26] = tested on: Bifidobacterium thermophilum; assay: Antimicrobial activity against 60 min 1 M HCl-stressed Bifidobacterium thermophilum ATCC 25866 after 18 hrs; format: functional; outline: as §1
Bifidobacterium bifidum [27] = assay: Antimicrobial activity against 90 mins oxgall-stressed Bifidobacterium bifidum R0071 after 18 hrs; format: functional; outline: as §3
Bifidobacterium breve [28] = assay: Antimicrobial activity against Bifidobacterium breve ATCC 15700; format: functional; outline: as §2
Bifidobacterium bifidum [29] = assay: Antimicrobial activity against 90 mins oxgall-stressed Bifidobacterium bifidum BB12 after 18 hrs; format: functional; outline: as §3
Bifidobacterium longum [30] = assay: Antimicrobial activity against Bifidobacterium longum P/N 601377; format: functional; outline: as §2
Bifidobacterium bifidum [31] = assay: Antimicrobial activity against 60 min 1 M HCl-stressed Bifidobacterium bifidum R0071 after 18 hrs; format: functional; outline: as §1
Bifidobacterium breve [32] = assay: Antimicrobial activity against Bifidobacterium breve R0070; format: functional; outline: as §2
[33] = tested on: Bifidobacterium thermophilum; assay: Antimicrobial activity against 90 mins oxgall-stressed Bifidobacterium thermophilum ATCC 25866 after 18 hrs; format: functional; outline: as §3
Bifidobacterium bifidum [34] = assay: Antimicrobial activity against 90 mins oxgall-stressed Bifidobacterium bifidum ATCC 15696 after 18 hrs; format: functional; outline: as §3
Bifidobacterium longum [35] = assay: Antimicrobial activity against 90 mins oxgall-stressed Bifidobacterium longum R0175 after 18 hrs; format: functional; outline: as §3
Bifidobacterium breve [36] = assay: Antimicrobial activity against 90 mins oxgall-stressed Bifidobacterium breve R0070 after 18 hrs; format: functional; outline: as §3
Bifidobacterium longum [37] = assay: Antimicrobial activity against 90 mins hydrogen peroxide-stressed Bifidobacterium longum P/N 601377 after 18 hrs; format: functional; outline: as §4
Bifidobacterium bifidum [38] = assay: Antimicrobial activity against Bifidobacterium bifidum ATCC 15696; format: functional; outline: as §2
Bifidobacterium longum [39] = assay: Antimicrobial activity against Bifidobacterium longum ATCC 15707; format: functional; outline: as §2
Bifidobacterium longum [40] = assay: Antimicrobial activity against 90 mins oxgall-stressed Bifidobacterium longum ATCC 15707 after 18 hrs; format: functional; outline: as §3
Bifidobacterium longum [41] = assay: Antimicrobial activity against 90 mins hydrogen peroxide-stressed Bifidobacterium longum ATCC 15708 after 18 hrs; format: functional; outline: as §4
Bifidobacterium animalis [42] = assay: Antimicrobial activity against Bifidobacterium animalis ATCC 27536; format: functional; outline: as §2
[43] = tested on: Bifidobacterium pseudolongum; assay: Antimicrobial activity against 60 min 1 M HCl-stressed Bifidobacterium pseudolongum ATCC 25562 after 18 hrs; format: functional; outline: as §1
Bifidobacterium breve [44] = assay: Antimicrobial activity against 90 mins hydrogen peroxide-stressed Bifidobacterium breve ATCC 15700 after 18 hrs; format: functional; outline: as §4
[45] = Antimicrobial activity against 90 mins oxgall-stressed Bifidobacterium infantis ATCC 15697 after 18 hrs; format: functional, Bifidobacterium longum subsp. infantis; settings: Bifidobacterium longum; outline: as §3
Bifidobacterium longum [46] = assay: Antimicrobial activity against 60 min 1 M HCl-stressed Bifidobacterium longum ATCC 15707 after 18 hrs; format: functional; outline: as §1
Bifidobacterium longum [47] = assay: Antimicrobial activity against 90 mins hydrogen peroxide-stressed Bifidobacterium longum ATCC 15707 after 18 hrs; format: functional; outline: as §4

MIC (Bifidobacterium breve [1]): 125 µg/mL (≈ 287 µM)
MIC [2]: 15.6 µg/mL (≈ 35.8 µM)
MIC (Bifidobacterium animalis [3]): 125 µg/mL (≈ 287 µM)
MIC (Bifidobacterium breve [4]): 3.9 µg/mL (≈ 8.95 µM)
MIC [5]: 125 µg/mL (≈ 287 µM)
MIC (Bifidobacterium bifidum [6]): 0.98 µg/mL (≈ 2.25 µM)
MIC (Bifidobacterium longum [7]): 125 µg/mL (≈ 287 µM)
MIC (Bifidobacterium animalis [8]): 3.9 µg/mL (≈ 8.95 µM)
MIC (Bifidobacterium bifidum [9]): 31.2 µg/mL (≈ 71.6 µM)
MIC [10]: 62.5 µg/mL (≈ 143 µM)
MIC (Bifidobacterium longum [11]): 62.5 µg/mL (≈ 143 µM)
MIC (Bifidobacterium longum [12]): 0.98 µg/mL (≈ 2.25 µM)
MIC (Bifidobacterium breve [13]): 15.6 µg/mL (≈ 35.8 µM)
MIC (Bifidobacterium bifidum [14]): 15.6 µg/mL (≈ 35.8 µM)
MIC (Bifidobacterium longum [15]): 7.8 µg/mL (≈ 17.9 µM)
MIC (Bifidobacterium longum [16]): 0.98 µg/mL (≈ 2.25 µM)
MIC (Bifidobacterium animalis [17]): 3.9 µg/mL (≈ 8.95 µM)
MIC [18]: 7.8 µg/mL (≈ 17.9 µM)
MIC [19]: 15.6 µg/mL (≈ 35.8 µM)
MIC (Bifidobacterium longum [20]): 31.2 µg/mL (≈ 71.6 µM)
MIC (Bifidobacterium bifidum [21]): 1.9 µg/mL (≈ 4.36 µM)
MIC (Bifidobacterium bifidum [22]): 0.98 µg/mL (≈ 2.25 µM)
MIC (Bifidobacterium longum [23]): 62.5 µg/mL (≈ 143 µM)
MIC (Bifidobacterium breve [24]): 15.6 µg/mL (≈ 35.8 µM)
MIC [25]: 3.9 µg/mL (≈ 8.95 µM)
MIC [26]: 31.2 µg/mL (≈ 71.6 µM)
MIC (Bifidobacterium bifidum [27]): 62.5 µg/mL (≈ 143 µM)
MIC (Bifidobacterium breve [28]): 15.6 µg/mL (≈ 35.8 µM)
MIC (Bifidobacterium bifidum [29]): 1.9 µg/mL (≈ 4.36 µM)
MIC (Bifidobacterium longum [30]): 31.2 µg/mL (≈ 71.6 µM)
MIC (Bifidobacterium bifidum [31]): 15.6 µg/mL (≈ 35.8 µM)
MIC (Bifidobacterium breve [32]): 31.2 µg/mL (≈ 71.6 µM)
MIC [33]: 62.5 µg/mL (≈ 143 µM)
MIC (Bifidobacterium bifidum [34]): 62.5 µg/mL (≈ 143 µM)
MIC (Bifidobacterium longum [35]): 125 µg/mL (≈ 287 µM)
MIC (Bifidobacterium breve [36]): 31.2 µg/mL (≈ 71.6 µM)
MIC (Bifidobacterium longum [37]): 31.2 µg/mL (≈ 71.6 µM)
MIC (Bifidobacterium bifidum [38]): 7.8 µg/mL (≈ 17.9 µM)
MIC (Bifidobacterium longum [39]): 15.6 µg/mL (≈ 35.8 µM)
MIC (Bifidobacterium longum [40]): 125 µg/mL (≈ 287 µM)
MIC (Bifidobacterium longum [41]): 7.8 µg/mL (≈ 17.9 µM)
MIC (Bifidobacterium animalis [42]): 3.9 µg/mL (≈ 8.95 µM)
MIC [43]: 0.98 µg/mL (≈ 2.25 µM)
MIC (Bifidobacterium breve [44]): 3.9 µg/mL (≈ 8.95 µM)
MIC [45]: 125 µg/mL (≈ 287 µM)
MIC (Bifidobacterium longum [46]): 15.6 µg/mL (≈ 35.8 µM)
MIC (Bifidobacterium longum [47]): 0.98 µg/mL (≈ 2.25 µM)
Structure (SMILES): Cc1onc(-c2ccccc2Cl)c1C(=O)N[C@@H]1C(=O)N2[C@@H]1SC(C)(C)[C@@H]2C(=O)O [CLOXACILLIN]
